Measurements as given in ChEMBL document CHEMBL5260841, “Discovery of N-(4-(6-Acetamidopyrimidin-4-yloxy)phenyl)-2-(2-(trifluoromethyl)phenyl)acetamide (CHMFL-FLT3-335) as a Potent FMS-like Tyrosine Kinase 3 Internal Tandem Duplication (FLT3-ITD) Mutant Selective Inhibitor for Acute Myeloid Leukemia” (J Med Chem, 2019).

How the values were obtained:
[1] = target: T1, Signal transducer and activator of transcription 5A (Homo sapiens) (UniProt P42229); assay: Inhibition of STAT5 phosphorylation at Tyr694 residue in human MV4-11 cells harboring FLT3-ITD mutant incubated for 4 hrs by Western blot analysis; type: cell-based; conditions: dose 0.01-3 µM
T1 sequence (whole entry): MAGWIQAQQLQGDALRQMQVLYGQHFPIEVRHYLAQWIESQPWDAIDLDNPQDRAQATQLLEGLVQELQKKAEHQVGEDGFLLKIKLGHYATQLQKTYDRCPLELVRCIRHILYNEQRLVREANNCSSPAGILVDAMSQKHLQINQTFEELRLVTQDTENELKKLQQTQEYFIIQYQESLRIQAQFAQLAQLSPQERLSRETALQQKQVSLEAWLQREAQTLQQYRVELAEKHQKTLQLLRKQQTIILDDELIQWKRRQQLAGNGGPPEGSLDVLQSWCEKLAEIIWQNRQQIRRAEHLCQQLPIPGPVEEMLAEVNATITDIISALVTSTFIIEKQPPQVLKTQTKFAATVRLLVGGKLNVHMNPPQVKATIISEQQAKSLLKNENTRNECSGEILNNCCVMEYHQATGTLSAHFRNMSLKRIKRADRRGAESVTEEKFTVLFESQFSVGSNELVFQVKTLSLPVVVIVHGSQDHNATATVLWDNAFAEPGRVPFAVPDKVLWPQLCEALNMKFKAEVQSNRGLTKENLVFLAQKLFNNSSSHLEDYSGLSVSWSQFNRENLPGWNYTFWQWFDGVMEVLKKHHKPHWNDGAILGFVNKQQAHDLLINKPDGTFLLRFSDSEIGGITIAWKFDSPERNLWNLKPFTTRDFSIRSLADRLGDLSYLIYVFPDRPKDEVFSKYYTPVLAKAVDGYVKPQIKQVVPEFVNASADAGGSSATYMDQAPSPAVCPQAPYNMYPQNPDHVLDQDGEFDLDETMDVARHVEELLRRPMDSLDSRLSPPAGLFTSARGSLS
Procedure, shortened: (§1)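 Cells were exposed to the compound at a series of concentrations for 4 h, and whole-cell lysates were analysed by Western blot. MV4-11 cells were grown in IMDM with 10% FBS. MOLM13 and MOLM14 cells were grown in RPMI 1640 with 10% FBS. All cultures were kept at 37 °C with 5% CO2.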

BaF3 [2] = assay: Antiproliferative activity against mouse BaF3 cells transfected with TEL fused FLT3 G697R mutant assessed as cell growth inhibition incubated for 72 hrs by CCK-8 assay; type: functional
Procedure, shortened: (§2)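 Kinase-transformed isogenic BaF3 lines grown in RPMI 1640 with 10% FBS, 2% L-glutamine and pen/strep at 37 °C, 5% CO2. Seeded at 1500-3000 cells/well and treated with a compound concentration series for 72 h. Viability read by CCK8 absorbance at 450 nm.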

[3] = MRT (0 to t) in Sprague-Dawley rat at 10 mg/kg, po; type: ADME, organism-based; conditions: in vivo
Procedure, shortened: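 Sprague-Dawley rats were dosed either intravenously at 1 mg/kg or by oral gavage at 10 mg/kg. Plasma PK parameters were AUC(0-t), AUC(0-∞), MRT(0-t), T1/2, Tmax, Vz, CLz, Cmax and F%. Values are the mean ± SD of three independent animals.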

BaF3 [4] = assay: Antiproliferative activity against mouse BaF3 cells transfected with TEL fused PDGFRbeta assessed as cell growth inhibition incubated for 72 hrs by CCK-8 assay; type: functional; procedure, shortened: as §2
BaF3 [5] = assay: Antiproliferative activity against mouse BaF3 cells transfected with TEL-fused FLT3 assessed as cell growth inhibition incubated for 72 hrs by CCK-8 assay; type: functional; procedure, shortened: as §2
MOLM-14 [6] = assay: Induction of apoptosis in human MOLM-14 cells harboring FLT3-ITD mutant assessed as increase in cleaved caspase-3 level incubated for 24 hrs by Western blot analysis; type: functional, cell-based; conditions: dose 0.1-3 µM
[7] = Cmax in Sprague-Dawley rat at 1 mg/kg, iv; type: ADME, organism-based; set-up: dose 1 mg/kg, route iv; conditions: in vivo
Procedure, shortened: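 Sprague-Dawley rats dosed IV at 1 mg/kg or by oral gavage at 10 mg/kg. Parameters from plasma exposure: AUC(0-t), AUC(0-∞), MRT, T1/2, Tmax, Vz, CLz, Cmax. Values are mean ± SD from three animals.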

[8] = target: T2, Receptor-type tyrosine-protein kinase FLT3 (Homo sapiens, UniProt P36888); assay: Inhibition of FLT3 (unknown origin) preincubated for 60 mins followed by ATP addition and measured after 1 hr by ADP-Glo assay
T2 sequence (P36888 whole entry): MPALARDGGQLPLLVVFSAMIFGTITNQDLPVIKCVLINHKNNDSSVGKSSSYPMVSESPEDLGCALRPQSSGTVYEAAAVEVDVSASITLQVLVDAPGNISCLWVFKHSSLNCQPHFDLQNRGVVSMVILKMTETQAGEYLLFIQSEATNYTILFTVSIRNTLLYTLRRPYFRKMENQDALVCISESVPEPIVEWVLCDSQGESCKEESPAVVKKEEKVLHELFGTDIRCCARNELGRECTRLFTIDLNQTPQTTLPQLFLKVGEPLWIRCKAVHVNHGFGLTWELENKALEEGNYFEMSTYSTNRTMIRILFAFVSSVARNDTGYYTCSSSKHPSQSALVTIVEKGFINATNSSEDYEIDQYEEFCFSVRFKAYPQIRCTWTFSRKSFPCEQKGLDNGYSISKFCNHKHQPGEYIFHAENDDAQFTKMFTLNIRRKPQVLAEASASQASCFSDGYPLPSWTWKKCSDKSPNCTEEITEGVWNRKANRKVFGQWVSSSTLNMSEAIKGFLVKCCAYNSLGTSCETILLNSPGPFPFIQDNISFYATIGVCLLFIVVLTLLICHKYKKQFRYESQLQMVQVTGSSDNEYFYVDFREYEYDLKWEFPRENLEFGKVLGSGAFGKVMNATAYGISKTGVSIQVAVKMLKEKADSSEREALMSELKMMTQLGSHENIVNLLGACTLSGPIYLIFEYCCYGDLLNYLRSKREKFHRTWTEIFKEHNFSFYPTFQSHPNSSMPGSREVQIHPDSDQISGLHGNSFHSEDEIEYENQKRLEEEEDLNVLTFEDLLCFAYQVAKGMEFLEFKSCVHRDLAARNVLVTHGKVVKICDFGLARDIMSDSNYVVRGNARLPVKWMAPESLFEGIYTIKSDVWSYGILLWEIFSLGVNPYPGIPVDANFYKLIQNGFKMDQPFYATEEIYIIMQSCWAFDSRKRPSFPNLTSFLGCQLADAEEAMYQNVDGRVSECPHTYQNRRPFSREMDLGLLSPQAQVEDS

MV4-11 = assay: Induction of apoptosis in human MV4-11 cells harboring FLT3-ITD mutant assessed as increase in cleaved caspase-3 level incubated for 24 hrs by Western blot analysis; type: functional, cell-based; conditions: dose 0.1-3 µM
MOLM-13 = assay: Inhibition of AKT phosphorylation at Ser473 residue in human MOLM-13 cells harboring FLT3-ITD mutant incubated for 4 hrs by Western blot analysis; type: cell-based; conditions: dose 0.01-3 µM; procedure, shortened: as §1
MOLM-14 [9] = assay: Downregulation of c-Myc protein expression in human MOLM-14 cells harboring FLT3-ITD mutant incubated for 4 hrs by Western blot analysis; type: functional, cell-based; conditions: dose 0.01-3 µM
Procedure, shortened: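 MOLM13 and MOLM14 cells exposed to the indicated concentrations for 4 h. Whole-cell lysates analysed by Western blot for c-Myc, alongside FLT3 Tyr589/591, STAT5, AKT and ERK phosphorylation.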

inhibition [1]: Dose-Dependent Effect
GI50 (BaF3 [2]): 0.54 µM
MRT last [3]: 4.5 h
GI50 (BaF3 [4]): 0.04 µM
GI50 (BaF3 [5]): 0.249 µM
Cmax [7]: 1030 ng/mL
IC50 [8]: 0.0908 µM
SMILES: CC(=O)Nc1cc(Oc2ccc(NC(=O)Cc3ccccc3C(F)(F)F)cc2)ncn1
Activity (MOLM-14 [6]): Dose-Dependent Effect
Activity (MV4-11): Dose-Dependent Effect
inhibition (MOLM-13): Dose-Dependent Effect
Activity (MOLM-14 [9]): Dose-Dependent Effect
